Laboratory results reported in ChEMBL document CHEMBL1795266, “Synthesis and evaluation of monoamidoxime derivatives: toward new antileishmanial compounds” (Eur J Med Chem, 2011).

What was measured:
[1] = Selectivity index, ratio of IC50 for mouse J774A1 cells to IC50 for Leishmania donovani MHOM/IN/OO/DEVI promastigote; format: toxicity, cell-based, J774.A1; conditions: read-out: Ratio IC50
Leishmania donovani = experiment: Antileishmanial activity against Leishmania donovani MHOM/IN/00/DEVI promastigote after 72 hrs by MTT assay; format: functional, organism-based
In short: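 Promastigotes were seeded at 10⁶ parasites/mL in medium containing penicillin and streptomycin, with a range of compound concentrations in duplicate (DMSO under 0.5% v/v final). After MTT addition, plates stood 6 h at 27 °C and were spun at 900 G for 10 min. The pellet was dissolved in DMSO and read at 570 nm. IC50 (50% loss of metabolic activity versus control) came from nonlinear dose-response regression.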

J774.A1 = experiment: Cytotoxic activity against mouse J774A1 cells after 72 hrs by MTT assay; format: cell-based; conditions: J774.A1, 72 h
In short: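 J774A.1 macrophages were grown in medium with 10% FCS, 2 mM L-glutamine, penicillin and streptomycin. Cells were seeded at 5 × 10⁴ cells/mL with a concentration range in duplicate (DMSO under 0.5% v/v final) and held 72 h at 37 °C, 6% CO₂. MTT was added at 0.5 mg/mL in RPMI 1640 for 2 h at 37 °C. Formazan was dissolved in DMSO and read at 570 nm. IC50 came from nonlinear regression, as the mean of three independent experiments.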

Row | SMILES | selectivity ratio [1] | IC50 (Leishmania donovani) | IC50 (J774.A1)
1 | CC1(Cc2ccccc2)CC(S(=O)(=O)c2ccc(C(F)(F)F)cc2)=C(c2ccc(/C(N)=N/O)cc2)O1 (stereo unspecified) | 3.87 | 7.89 µM | 30.5 µM
2 | CC1(Cc2ccccc2)CC(S(=O)(=O)c2ccc(F)cc2)=C(c2ccc(/C(N)=N/O)cc2)O1 (stereo unspecified) | 6.37 | 7.15 µM | 45.5 µM
3 | CC1(Cc2ccccc2)CC(S(=O)(=O)c2ccc(Cl)cc2)=C(c2ccc(/C(N)=N/O)cc2)O1 (stereo unspecified) | 3.71 | 7.4 µM | 27.4 µM
4 | CC1(Cc2ccccc2)CC(S(=O)(=O)c2ccc(Br)cc2)=C(c2ccc(/C(N)=N/O)cc2)O1 (stereo unspecified) | 3.85 | 5.21 µM | 20.1 µM
5 | CC1(Cc2ccccc2)CC(S(=O)(=O)c2ccc(I)cc2)=C(c2ccc(/C(N)=N/O)cc2)O1 (stereo unspecified) | 1.72 | 6.89 µM | 11.8 µM
6 | CC1(Cc2ccccc2)CC(S(=O)(=O)c2ccc([N+](=O)[O-])cc2)=C(c2ccc(/C(N)=N/O)cc2)O1 (stereo unspecified) | 2.61 | 19.4 µM | 50.6 µM
7 | COc1ccc(S(=O)(=O)C2=C(c3ccc(/C(N)=N/O)cc3)OC(C)(Cc3ccccc3)C2)cc1 (stereo unspecified) | 1.21 | 7.49 µM | 9.03 µM
8 | CC1(Cc2ccccc2)CC(S(=O)(=O)c2ccc(/C(N)=N\O)cc2)=C(c2ccc(C(F)(F)F)cc2)O1 (stereo unspecified) | 1.4 | 8.46 µM | 11.9 µM
9 | CC1(Cc2ccccc2)CC(S(=O)(=O)c2ccc(/C(N)=N\O)cc2)=C(c2ccc(F)cc2)O1 (stereo unspecified) | 1.18 | 30.7 µM | 36.2 µM
10 | CC1(Cc2ccccc2)CC(S(=O)(=O)c2ccc(/C(N)=N\O)cc2)=C(c2ccc(Cl)cc2)O1 (stereo unspecified) | 0.71 | 9.87 µM | 7.05 µM
11 | CC1(Cc2ccccc2)CC(S(=O)(=O)c2ccc(/C(N)=N\O)cc2)=C(c2ccc(Br)cc2)O1 (stereo unspecified) | 1.09 | 8.95 µM | 9.78 µM
12 | CC1(Cc2ccccc2)CC(S(=O)(=O)c2ccc(/C(N)=N\O)cc2)=C(c2ccc(I)cc2)O1 (stereo unspecified) | 1.22 | 6.63 µM | 8.08 µM
13 | CC1(Cc2ccccc2)CC(S(=O)(=O)c2ccc(/C(N)=N\O)cc2)=C(c2ccc([N+](=O)[O-])cc2)O1 (stereo unspecified) | 0.98 | 18.8 µM | 18.5 µM
14 | C[C@@H]1[C@H](O)[C@@H](C)/C=C/C=C/C=C/C=C/C=C/C=C/C=C/[C@H](O[C@@H]2O[C@H](C)[C@@H](O)[C@H](N)[C@@H]2O)C[C@@H]2O[C@](O)(C[C@@H](O)C[C@@H](O)[C@H](O)CC[C@@H](O)C[C@@H](O)CC(=O)O[C@H]1C)C[C@H](O)[C@H]2C(=O)O [AMPHOTERICIN B] | 4.08 | 0.77 µM | 3.14 µM
15 | COc1cccc2c1C(=O)c1c(O)c3c(c(O)c1C2=O)C[C@@](O)(C(=O)CO)C[C@@H]3O[C@H]1C[C@H](N)[C@H](O)[C@H](C)O1 [DOXORUBICIN] |  |  | 0.02 µM
16 | N=C(N)c1ccc(OCCCCCOc2ccc(C(=N)N)cc2)cc1 [PENTAMIDINE] | 0.16 | 6.29 µM | 1.03 µM
